In assay [1] the test system is P388. Put plainly: Compound (25.6 mg/kg) was tested in vivo against P388 lymphocytic leukemia screen for Median survival time. Type of assay: functional, Mus musculus. In short, it runs like this: (§1)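 Murine P388 lymphocytic leukemia, tumour implanted ip and drug also given ip; testing at Bristol-Myers. Median survival time recorded at the optimal dose (mg/kg per dose) beside concurrently run mitomycin C control; %T/C = treated median survival/control median survival × 100.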

The test system of assay [2] is P388. Nature of the assay: Minimum effective dose observed for the substrate. Type of assay: functional. To be noted: Mus musculus, read-out: MED. A digest of the protocol: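 Same ip P388 leukemia model with ip dosing; minimum effective dose taken as lowest mg/kg per dose giving %T/C ≥ 125, with concurrent mitomycin C values.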
In assay [3] the test system is P388. Put plainly: Compound (51.2 mg/kg) was tested in vivo against P388 lymphocytic leukemia screen for Median survival time. Type of assay: functional, Mus musculus. In short, it runs like this: as §1
For assay [4], the system named is P388. Nature of the assay: Compound (6.4 mg/kg) was tested in vivo against P388 lymphocytic leukemia screen for Median survival time. Format: functional, Mus musculus. In short, it runs like this:
as §1

Molecules are shown by their SMILES.

Here are results for 8 compounds from ChEMBL document CHEMBL1124331, “Mitomycin C analogues with a substituted hydrazine at position 7. Synthesis, spectral properties, and biological activity” (1989).

Take `CCOC(=O)/N=N/c1c(C)c(O)c2c(c1O)[C@@H](COC(N)=O)[C@@]1(OC)[C@H]3N[C@H]3CN21`: the T/C in the assay on P388 [1] is 180%. In the assay on P388 [2], the minimal effective dose came to 0.8 mg/kg.
The like results for `CO[C@@]12[C@H](COC(N)=O)c3c(O)c(/N=N/C(=O)c4cccnc4)c(C)c(O)c3N1C[C@@H]1N[C@@H]12` were, in that order, 150% and 12.8 mg/kg.
The compound `CO[C@@]12[C@H](COC(N)=O)c3c(O)c(/N=N/C(C)=O)c(C)c(O)c3N1C[C@@H]1N[C@@H]12` registered a T/C in the assay with P388 [3] of 190%. Besides, in the assay with P388 [2], the minimal effective dose turned out to be 1.6 mg/kg.
In the assay with P388 [4], `CO[C@@]12[C@H](COC(N)=O)c3c(O)c(/N=N/C(=O)c4cccs4)c(C)c(O)c3N1C[C@@H]1N[C@@H]12` registered a T/C of 140%. Also, in the assay with P388 [2], the minimal effective dose was 0.8 mg/kg.
For the compound `CO[C@@]12[C@H](COC(N)=O)c3c(O)c(/N=N/C(=O)c4ccccc4)c(C)c(O)c3N1C[C@@H]1N[C@@H]12`, the T/C with P388 [1] is reported as 150%. Further, in the assay with P388 [2], the minimal effective dose was 0.8 mg/kg.
With `CO[C@@]12[C@H](COC(N)=O)c3c(O)c(/N=N/C(=O)OCc4ccccc4)c(C)c(O)c3N1C[C@@H]1N[C@@H]12`, in the assay on P388 [4], the T/C is 185%. For the same compound, the minimal effective dose in the assay with P388 [2] was 1.6 mg/kg.
Compound `CO[C@@]12[C@H](COC(N)=O)c3c(O)c(/N=N/C(=O)OCC4c5ccccc5-c5ccccc54)c(C)c(O)c3N1C[C@@H]1N[C@@H]12` showed a T/C with P388 [1] of 195%. The minimal effective dose with P388 [2] turned out to be 0.8 mg/kg.
The like results for `CO[C@@]12[C@H](COC(N)=O)c3c(O)c(/N=N/C(=O)OC(C)(C)C)c(C)c(O)c3N1C[C@@H]1N[C@@H]12` were, in that order, 160% and 0.8 mg/kg.

One may read the T/C as the ratio of treated to control.
